Activity calls are given as the source filed them. No cut-off for these calls is given here.
Assays:
A549 [1] = experiment: Induction of apoptosis in human A549 cells expressing p53 assessed as chromatin condensation at 16 to 64 uM after 48 hrs by Hoechst 33258 staining-based fluorescence microscopy; assay type: functional, cell-based
Method in brief: (§1)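 Live A549 cells treated 48 h at 16, 32 or 64 µM, or with 0.1% DMSO. Stained in medium with 10 µg/mL Hoechst 33258 for 10 min at 37 °C, washed with PBS. Fluorescence microscopy (200×) scored intense local nuclear staining as apoptotic. At least 500 cells counted; triplicate.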

[2] = Cytotoxicity against human embryonic lung cells assessed as growth inhibition at 32 to 64 uM after 48 hrs by SRB assay; assay type: cell-based
Method in brief: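 Human embryo lung cells grown in RPMI 1640 with 10% bovine calf serum, seeded at 6250/cm2, treated 48 h at 32 or 64 µM. Controls were 0.1% DMSO vehicle and 5-FU as positive control. Viability by SRB, relative to DMSO-treated cells. Means ± SE, three independent experiments.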

A549 [3] = experiment: Induction of apoptosis in human A549 cells expressing p53 assessed as DNA fragmentation at 16 to 64 uM after 48 hrs by Hoechst 33258 staining-based fluorescence microscopy; assay type: functional, cell-based; method in brief: as §1
A549 [4] = experiment: Growth inhibition of human A549 cells assessed as cell viability after 48 hrs by SRB assay; assay type: functional, cell-based
Method in brief: (§2)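 A549 cells (p53 wild-type) in RPMI 1640 with 10% bovine calf serum, seeded at 6250/cm2 in 96-well plates. Exposed 48 h to 8, 16, 32 or 64 µM. SRB read-out gave survival percentage against 0.1% DMSO-treated cells. Means ± SE from three independent experiments.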

NCI-H1299 [5] = experiment: Induction of apoptosis in human p53-null H1299 cells assessed as DNA fragmentation at 32 to 64 uM after 48 hrs by Hoechst 33258 staining-based fluorescence microscopy; assay type: functional, cell-based
Method in brief: (§3)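 H322 or H1299 cells treated 48 h at 32 or 64 µM versus 0.1% DMSO. Fixed in 4% formaldehyde in PBS for 10 min, then stained with 2 µg/mL Hoechst 33258, 30 min, 37 °C, and washed with PBS. Condensed, intensely stained nuclei counted as apoptotic under fluorescence microscopy. At least 500 cells counted; triplicate.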

NCI-H322 [6] = experiment: Induction of apoptosis in human NCI-H322 cells expressing P53 mutant assessed as DNA fragmentation at 32 to 64 uM after 48 hrs by Hoechst 33258 staining-based fluorescence microscopy; assay type: functional, cell-based; method in brief: as §3
A549 [7] = experiment: Cell cycle arrest in human A549 cells assessed as accumulation at S phase at 64 uM after 48 hrs by propidium iodide staining-based flow cytometry (reference value: 30.36 %); assay type: functional
NCI-H1299 [8] = experiment: Induction of apoptosis in human p53-null H1299 cells assessed as chromatin condensation at 32 to 64 uM after 48 hrs by Hoechst 33258 staining-based fluorescence microscopy; assay type: functional, cell-based; method in brief: as §3
NCI-H1299 [9] = experiment: Growth inhibition of human H1299 cells assessed as cell viability after 48 hrs by SRB assay; assay type: functional, cell-based
Method in brief: (§4)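 H1299 (p53-null) or H322 (p53-mutant) cells in RPMI 1640 with 10% bovine calf serum, seeded at 6250/cm2. Treated 48 h at 16, 32 or 64 µM. SRB assay, survival relative to 0.1% DMSO solvent control. Means ± SE, three independent experiments.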

A549 [10] = experiment: Induction of necrosis in human A549 cells assessed as LDH release at 64 uM after 48 hrs; assay type: functional, cell-based
Method in brief: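 A549 cells exposed 48 h to 64 µM or 0.1% DMSO control. Culture medium collected and lactate dehydrogenase measured with a commercial kit, absorbance at 440 nm. Mean ± SE, n = 3.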

NCI-H322 [11] = experiment: Growth inhibition of human NCI-H322 cells assessed as cell viability after 48 hrs by SRB assay; assay type: functional, cell-based; method in brief: as §4
A549 [12] = experiment: Cell cycle arrest in human A549 cells assessed as accumulation at G2 phase at 64 uM after 48 hrs by propidium iodide staining-based flow cytometry (reference value: 11.52 %); assay type: functional
A549 [13] = experiment: Cell cycle arrest in human A549 cells assessed as accumulation at […] phase at 64 uM after 48 hrs by propidium iodide staining-based flow cytometry (reference value: 1.94 %); assay type: functional
NCI-H322 [14] = experiment: Induction of apoptosis in human NCI-H322 cells expressing P53 mutant assessed as chromatin condensation at 32 to 64 uM after 48 hrs by Hoechst 33258 staining-based fluorescence microscopy; assay type: functional, cell-based; method in brief: as §3
A549 [15] = experiment: Cell cycle arrest in human A549 cells assessed as accumulation at G1 phase at 64 uM after 48 hrs by propidium iodide staining-based flow cytometry relative to control; assay type: functional
A549 [16] = experiment: Growth inhibition of human A549 cells assessed as cell viability at 8 to 64 uM after 48 hrs by SRB assay; assay type: functional, cell-based; method in brief: as §2

Structure (SMILES): O=C1c2cc(-c3ccc(Cl)cc3)nn2CCN1CCCO
- Activity (A549 [1]): inactive
- Activity [2]: Non-toxic
- Activity (A549 [3]): inactive
- growth inhibition (GI) (A549 [4]): Dose-dependent effect
- Activity (NCI-H1299 [5]): Active
- Activity (NCI-H322 [6]): Active
- Activity (A549 [7]): 3.83%
- Activity (NCI-H1299 [8]): Active
- growth inhibition (GI) (NCI-H1299 [9]): Dose-dependent effect
- Activity (A549 [10]): inactive
- growth inhibition (GI) (NCI-H322 [11]): Dose-dependent effect
- Activity (A549 [12]): 5.54%
- Activity (A549 [13]): 1.92%
- Activity (NCI-H322 [14]): Active
- Activity (A549 [15]): 32%

Structure (SMILES): O=C1c2cc(-c3ccc(Cl)cc3)nn2CCN1CCOCCO
- Activity (A549 [1]): inactive
- Activity [2]: Non-toxic
- Activity (A549 [3]): inactive
- growth inhibition (GI) (A549 [4]): Dose-dependent effect
- Activity (NCI-H1299 [5]): Active
- Activity (NCI-H322 [6]): Active
- Activity (A549 [7]): 20.98%
- Activity (NCI-H1299 [8]): Active
- growth inhibition (GI) (NCI-H1299 [9]): Dose-dependent effect
- Activity (A549 [10]): inactive
- growth inhibition (GI) (NCI-H322 [11]): Dose-dependent effect
- Activity (A549 [12]): 7.86%
- Activity (A549 [13]): 1.93%
- Activity (NCI-H322 [14]): Active
- Activity (A549 [15]): 13%

Structure (SMILES): O=C1c2cc(-c3ccccc3)nn2CCN1CCOCCO
- growth inhibition (GI) (A549 [16]): inactive

Structure (SMILES): COc1ccc(-c2cc3n(n2)CCN(CCN2CCOCC2)C3=O)cc1
- growth inhibition (GI) (A549 [16]): inactive

Structure (SMILES): O=C1c2cc(-c3ccc(Cl)cc3)nn2CCN1CCO
- Activity (A549 [1]): inactive
- Activity [2]: Non-toxic
- Activity (A549 [3]): inactive
- growth inhibition (GI) (A549 [4]): Dose-dependent effect
- Activity (NCI-H1299 [5]): Active
- Activity (NCI-H322 [6]): Active
- Activity (A549 [7]): 18.02%
- Activity (NCI-H1299 [8]): Active
- growth inhibition (GI) (NCI-H1299 [9]): Dose-dependent effect
- Activity (A549 [10]): inactive
- growth inhibition (GI) (NCI-H322 [11]): Dose-dependent effect
- Activity (A549 [12]): 5.37%
- Activity (A549 [13]): 1.95%
- Activity (NCI-H322 [14]): Active
- Activity (A549 [15]): 18%

Structure (SMILES): O=C1c2cc(-c3ccccc3)nn2CCN1CCN1CCOCC1
- growth inhibition (GI) (A549 [16]): inactive

Structure (SMILES): COc1ccc(-c2cc3n(n2)CCN(CCOCCO)C3=O)cc1
- growth inhibition (GI) (A549 [16]): inactive

Structure (SMILES): O=C1c2cc(-c3ccc(Cl)cc3)nn2CCN1CCN1CCOCC1
- Activity (A549 [1]): inactive
- Activity [2]: Non-toxic
- Activity (A549 [3]): inactive
- growth inhibition (GI) (A549 [4]): Dose-dependent effect
- Activity (NCI-H1299 [5]): Active
- Activity (NCI-H322 [6]): Active
- Activity (A549 [7]): 7.6%
- Activity (NCI-H1299 [8]): Active
- growth inhibition (GI) (NCI-H1299 [9]): Dose-dependent effect
- Activity (A549 [10]): inactive
- growth inhibition (GI) (NCI-H322 [11]): Dose-dependent effect
- Activity (A549 [12]): 6.83%
- Activity (A549 [13]): 1.94%
- Activity (NCI-H322 [14]): Active
- Activity (A549 [15]): 27%

Structure (SMILES): COc1ccc(-c2cc3n(n2)CCN(CCO)C3=O)cc1
- growth inhibition (GI) (A549 [16]): inactive

Structure (SMILES): O=C1c2cc(-c3ccccc3)nn2CCN1CCO
- growth inhibition (GI) (A549 [16]): inactive

Structure (SMILES): O=C1c2cc(-c3ccccc3)nn2CCN1CCCO
- growth inhibition (GI) (A549 [16]): inactive

Structure (SMILES): COc1ccc(-c2cc3n(n2)CCN(CCCO)C3=O)cc1
- growth inhibition (GI) (A549 [16]): inactive
